Activity calls are given as the source filed them. No cut-off for these calls is given here.
What was measured:
Rattus norvegicus [1] = organism: Rattus norvegicus; experiment: Potentiation of 3 mM of glucose-induced insulin secretion in rat islet at 0.3 uM
[2] = Oral bioavailability in rat at 30 mg/kg; assay type: ADME, organism-based; conditions: in vivo
[3] = Volume of distribution at steady state in rat at 30 mg/kg; assay type: ADME, organism-based; parameters: dose 30 mg/kg; conditions: in vivo, read-out: Vdss
Mus musculus [4] = experiment: Increase in glucagon level in GPR119 transgenic wild type mouse at 30 mg/kg, po after 60 mins relative to control; assay type: functional
Method in brief: (§1)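 Wild-type and GPR119 knockout mice, fasted overnight, were dosed by oral gavage (30 mg/kg, 10 mL/kg, 0.5% HPMC/0.1% Tween80 vehicle). Plasma was obtained from cardiac blood at 60 min in chilled K2-EDTA containing DPP-4 inhibitor and aprotinin, then stored at −80 °C. Hormone levels were compared with vehicle; n = 8–10.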

Cytochrome P450 2C9 = Cytochrome P450 2C9 (Homo sapiens, UniProt P11712); experiment: Inhibition of CYP2C9; assay type: ADME
Mus musculus [5] = experiment: Toxicity in C57BL/6 mouse assessed as effect on food intake at 10 mg/kg, po measured up to 24 hrs; assay type: organism-based; parameters: dose 10 mg/kg, route oral; conditions: in vivo
Method in brief: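 Individually housed male C57BL/6 mice were fasted overnight and given 10 mg/kg. Normal-chow hoppers were weighed and returned. Hopper weights were recorded at 1, 2, 4, 6 and 24 h post-dose and compared with vehicle-treated mice.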

Rattus norvegicus [6] = experiment: Antihyperglycemic activity in Wistar rat assessed as glucose excursion curve at 10 mg/kg, po by glucose tolerance test; assay type: functional
Mus musculus [7] = experiment: Increase in PYY level in GPR119 transgenic wild type mouse at 30 mg/kg, po after 60 mins relative to control; assay type: functional
Method in brief: as §1

[8] = Oral bioavailability in mouse at 30 mg/kg; assay type: ADME, organism-based; conditions: in vivo
[9] = Clearance in rat at 30 mg/kg; assay type: ADME, organism-based; parameters: dose 30 mg/kg; conditions: in vivo
[10] = Induction of GLP1 secretion in mouse GLUTag cells after 2 hrs; assay type: functional, cell-based
Method in brief: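 GLUTag cells were grown to 80% confluence on Matrigel-coated plates in DMEM with 2 mM L-glutamine and 10% FBS. They were preincubated 30 min in Krebs-Ringer buffer (10 mM D-glucose, 0.1% BSA, DPP-IV inhibitor). Compound was then added at varying concentrations in the same buffer for 2 h at 37 °C, 5% CO2. Cleared supernatant was assayed for amidated (active) GLP-1 by sandwich electrochemiluminescence immunoassay.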

Rattus norvegicus [11] = experiment: Increase of glucose infusion rate in Wistar rat at 10 mg/kg, po; assay type: functional, organism-based; parameters: dose 10 mg/kg
Method in brief: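 Catheterized male Wistar rats (300–350 g, jugular and femoral lines, one week recovery) were fasted overnight and gavaged with vehicle (n = 19) or compound (n = 8). After ~90 min, an IV glucose bolus over 15–30 s was followed by variable-rate glucose infusion. The infusion was adjusted to clamp plasma glucose at 190–210 mg/dL, and the required infusion rate was recorded. Serum glucose was measured by analyzer.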

[12] = Cmax in rat at 30 mg/kg; assay type: ADME, organism-based; parameters: dose 30 mg/kg; conditions: in vivo
Mus musculus [13] = experiment: Increase in GIP level in GPR119 transgenic wild type mouse at 30 mg/kg, po after 60 mins by ELISA relative to control; assay type: functional
Method in brief: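 Overnight-fasted wild-type or GPR119 knockout mice were given vehicle (0.5% HPMC/0.1% Tween80) or 30 mg/kg orally at 10 mL/kg. Cardiac blood was drawn 60 min post-dose under isoflurane into chilled K2-EDTA with DPP-4 inhibitor and aprotinin (250 KIU/mL). Plasma was prepared at 4 °C and held at −80 °C. Total GIP was measured by ELISA; n = 10.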

[14] = Clearance in mouse at 30 mg/kg; assay type: ADME, organism-based; parameters: dose 30 mg/kg; conditions: in vivo
Mus musculus [15] = experiment: Dose normalized AUC (0 to 24 hrs) in mouse at 30 mg/kg; assay type: ADME, organism-based; parameters: dose 30 mg/kg; conditions: in vivo

Cytochrome P450 2C9, sequence (P11712 whole entry): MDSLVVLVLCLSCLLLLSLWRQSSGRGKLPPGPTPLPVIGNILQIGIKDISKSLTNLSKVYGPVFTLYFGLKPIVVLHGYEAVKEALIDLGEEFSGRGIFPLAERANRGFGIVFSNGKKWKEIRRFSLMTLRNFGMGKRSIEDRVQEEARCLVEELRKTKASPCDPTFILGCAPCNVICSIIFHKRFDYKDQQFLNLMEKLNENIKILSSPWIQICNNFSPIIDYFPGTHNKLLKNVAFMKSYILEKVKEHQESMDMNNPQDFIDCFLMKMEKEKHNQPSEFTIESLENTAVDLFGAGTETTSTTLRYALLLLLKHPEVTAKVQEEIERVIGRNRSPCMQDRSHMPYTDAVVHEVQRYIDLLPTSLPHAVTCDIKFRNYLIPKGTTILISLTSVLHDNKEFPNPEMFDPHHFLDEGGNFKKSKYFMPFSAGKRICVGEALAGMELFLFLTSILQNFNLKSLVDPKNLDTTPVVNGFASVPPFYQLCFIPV

In the case of `CC(C)OC(=O)N1CCC(Oc2ncnc3c2CCN3c2ccc(S(C)(=O)=O)cc2F)CC1`, the Activity (Rattus norvegicus [1]) is reported as “inactive”, the bioavailability [2] is reported as 66% and the Vd [3] is reported as 1.5 L/kg. The “fold change (FC)” value (Mus musculus [4]) was 2, the IC50 (Cytochrome P450 2C9) was 3000 nM and the Activity (Mus musculus [5]) was “Non-toxic”. The Activity (Rattus norvegicus [6]) was 43%, the “fold change (FC)” value (Mus musculus [7]) was 3 and the bioavailability [8] was 40%. The clearance [9] was 8.4 mL/min/kg, the EC50 [10] was 20 nM and the Activity (Rattus norvegicus [11]) was “Active”. The Cmax [12] was 9 µM, the “fold change (FC)” value (Mus musculus [13]) was 2 and the clearance [14] was 7.2 mL/min/kg. The AUC/dose (Mus musculus [15]) was 1.7 µg·h/mL.

Reference: ChEMBL document CHEMBL2176966, “Discovery of 6,7-dihydro-5H-pyrrolo[2,3-a]pyrimidines as orally available G protein-coupled receptor 119 agonists” (J Med Chem, 2012)
